Assay outcomes: PubChem, Broad Institute
SIRT5 block = blocks human SIRT5 desuccinylation of peptide | Q9NXA8 | Purified SirT5, succinyl-peptide AMC, trypsin-coupled fluorescence | inhibition, % at 15 µM | actives 1.1% (n = 330,000) | AID 652115; in the data active = inhibition above about 15%
ERAP1 inh = inhibitors of human ERAP1 aminopeptidase. AID 652197. recombinant ERAP1, Leu-AMC fluorescence, 60 min. Q9NZ08. actives 0.15% (n = 340,000). inhibition, % at 10.7 µM;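 active = mean replicate inhibition of at least 30%, or all replicates individually reaching that 30% level; inactive = mean below 30% and not every replicate reaching it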
AF4-AF9 inh = blocks AF4 peptide binding to human AF9; P42568; AlphaScreen, biotin-AF4 peptide binding to FLAG-AF9; inhibition, % at 10 µM; actives 0.47% (n = 350,000);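 active = every replicate reaching a set inhibition limit, whatever the replicate mean, cut at about 25% in these data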
E-sel inducer = E-selectin induction on HUVECs; HUVEC E-selectin immunofluorescence imaging; normalized: neutral wells 0, TNF-alpha wells 100; P16581; activation, % at 7.58 µM; actives 0.37% (n = 260,000);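 active = mean E-selectin-positive cell signal at least 10% of the positive control, reached in at least 60% of replicates, without over 20% cell loss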
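Read-out basis: % PE-positive cells; Test system: HUVEC primary endothelial cells; Technique: immunofluorescence imaging; Dosing: single-point compound dose.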
Ecoli rRNA inh = inhibits bacterial ribosomal RNA function over humanized ribosomes; AID 720706; actives 1.6% (n = 350,000); E. coli WT GFP vs humanized-ribosome RFP mutants, fluorescence, 24 h; hits give low values; DMSO median 0, no signal -100; GFP signal change (wild-type ribosome), % (test concentration not listed);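 active = significant combined selectivity score with lowered wild-type GFP, culture density cut under 30%, mutant RFP and density less affected; inactive = any of these conditions unmet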
S100A4 MyoIIA = S100A4-myosin IIA interaction inhibition. AID 652163. S100A4/TAMRA-MyoIIA peptide fluorescence polarization. actives 0.14% (n = 360,000). P26447. inhibition, % at 10.7 µM;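 active = mean inhibition of at least 70% across replicates, with every replicate also reaching that level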
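Material: S100A4 monomer protein / Buffer or medium: 50 mM HEPES pH 7.2, 10 mM CaCl2, 100 mM KCl / Times: 5 min incubation before reading / Benchmarks: neutral control DMSO, positive control TFP / Reagent: labelled myosin peptide probe, 5 nM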
Large screens that a line does not name were inactive. The list is not random: actives were taken first. Their share in the collection is about 3.4%.

CCCC[C@@H](O)C1=C(COC)C[C@H]2C(=O)N(Cc3ccccc3)C(=O)[C@H]2[C@H]1CO	none (no result: E-sel inducer, Ecoli rRNA inh)
Cn1cnc(CCNC(=O)C[C@@H]2CC[C@H]3[C@@H](COC[C@H](O)CN3C(=O)C3CCCC3)O2)c1	none
COc1ccc(C[C@@H]2CCn3cc(nn3)COCCCNC2=O)cc1	none (no result: SIRT5 block, ERAP1 inh, AF4-AF9 inh, S100A4 MyoIIA)
CO[C@H]1CN(C)C(=O)c2ccc(NC(=O)c3cc(C)on3)cc2OC[C@@H](C)N(C)C[C@@H]1C	none
CCCCC1NC(C(=O)O)CS1 (centres undefined)	none (no result: E-sel inducer)
OC[C@@H]1[C@H](c2ccccc2)C2(CN(Cc3cccnc3)C2)N1Cc1ccncc1	none
O=C(C1CCOCC1)N1[C@@H](CO)[C@@H]2c3ccccc3NC[C@@H]21	none (no result: SIRT5 block, ERAP1 inh, AF4-AF9 inh, S100A4 MyoIIA)
NC1=NN=C(c2ccc3c(c2)OCCO3)CS1	SIRT5 block 15.1
COc1ccc(S(=O)(=O)N(C)C[C@@H]2Oc3ccc(NC(=O)c4ccncc4)cc3C(=O)N([C@@H](C)CO)C[C@H]2C)cc1	none
CN1CCN(c2ccc(S(=O)(=O)N3CCCCC3)cc2[N+](=O)[O-])CC1	none
O=C(NNC(=O)c1ccccc1O)c1ccc(-c2ccc([N+](=O)[O-])cc2)o1	Ecoli rRNA inh -24.5 (no result: E-sel inducer)
COc1ccc(CN2CC3(CCN(C(=O)Cc4ccncc4)CC3)c3c([nH]c4cc(OC)ccc34)[C@@H]2CO)cc1	none (no result: SIRT5 block)
O=C(N/N=C/c1cc(Cl)cc(Cl)c1O)c1ccncc1	Ecoli rRNA inh -19 (no result: AF4-AF9 inh, E-sel inducer)
COc1ccc(Nc2nc(N)c([N+](=O)[O-])c(N3CCN(C)CC3)n2)cc1	none
CCN(Cc1ccccc1)C(=O)c1[nH]c2ccc(OC)cc2c1C	none (no result: E-sel inducer)
O=S(=O)(c1ccc(F)cc1)c1nc(-c2ccco2)oc1Nc1ccccc1	SIRT5 block 112
N#Cc1cc(C(=O)c2cc(F)ccc2O)cn(Cc2ccccc2)c1=O	Ecoli rRNA inh -24.0 (no result: E-sel inducer)
CCOc1cccc(/C=C/c2ccc3cccc(O)c3n2)c1OC	Ecoli rRNA inh -37
O=C(C1CC1)N1CCCCN2[C@H](CO)[C@@H](c3ccc(C#CC4CC4)cc3)[C@H]2C1	none (no result: E-sel inducer, Ecoli rRNA inh)
CCc1cnc(N2[C@H](CO)[C@@H](c3ccc(C#Cc4ccccc4F)cc3)[C@@H]2C#N)s1	none
CCC/C(=C1/c2ccccc2C(=O)N1c1ccccc1)c1ccc2c(c1)OCO2	none (no result: SIRT5 block, E-sel inducer)
COc1ccc(Cl)cc1NC(=O)CN(C)CC(=O)Nc1cc(OC)c(OC)c(OC)c1	SIRT5 block 15
CN1CCN(C(=O)C[C@@H]2CC[C@H]3[C@@H](COC[C@@H](O)CN3Cc3cccc(Cl)c3)O2)CC1	none
CN1CCN(C(=S)c2cn(Cc3ccc(F)cc3)c3ccccc23)CC1	AF4-AF9 inh 31 (no result: E-sel inducer)
COc1ccc(CN(C)C(=S)Nc2ccc(OC(F)F)cc2)cc1	none
Cc1cccc(-c2ccc([C@@H]3[C@@H](CO)N4CCCCN(S(=O)(=O)c5ccccc5F)C[C@H]34)cc2)c1	SIRT5 block 21
O=C(C1CCC1)N1CC2(C1)[C@H](c1ccccc1)[C@@H](CO)N2Cc1cccnc1	none
O=C(O)c1cc(-c2ccccc2)n(-c2ccc(Cl)cc2)n1	none (no result: E-sel inducer)
C[C@H](CO)N1C[C@H](C)[C@H](CN(C)S(=O)(=O)c2ccccc2)OCCCC[C@H](C)Oc2ccc(NS(=O)(=O)c3ccc(Cl)cc3)cc2C1=O	SIRT5 block 15
CCOC(=O)C1=CCN(S(=O)(=O)c2ccc(C)cc2)C1c1ccc(CC)cc1 (centres undefined)	SIRT5 block 15.9
CSc1nc(C)c(CCOCc2ccc(F)cc2)c(=O)[nH]1	Ecoli rRNA inh -22
O=[N+]([O-])c1ccc(-c2csc(NN=C3CCCC3)n2)cc1	Ecoli rRNA inh -22
CCCNC(=O)N(C)C[C@@H]1Oc2cc(C3=CCCCC3)ccc2S(=O)(=O)N([C@@H](C)CO)C[C@@H]1C	none
C/C(=N\NC(=S)NCc1ccccc1)c1ccccc1	none (no result: E-sel inducer)
C#CCOCCOCCOCCNc1nc(N2CCN(C(=O)CCCCCCCCCCNC(=O)Cn3cc(C[C@@H](C)O)nn3)CC2)nc(N2CCN(C(=O)CCCCCCCCCCNC(=O)[C@@H](CCC(=O)O)n3cc(CCCCCN)nn3)CC2)n1	none
C[C@H]1CN([C@@H](C)CO)C(=O)c2cc(-c3ccncc3)cnc2O[C@@H]1CN(C)C(=O)C1CCC1	none (no result: SIRT5 block, ERAP1 inh, AF4-AF9 inh, S100A4 MyoIIA)
Nc1nccc(-c2ccc(-n3cnc4ccccc43)cc2)n1	SIRT5 block 20.6
C[N+]12CCCCC1C(COC(=O)c1ccc3c(c1)OCO3)CCC2 (centres undefined)	ERAP1 inh 31 (no result: E-sel inducer)
CC[C@H](C)[C@H](NC(N)=O)C(=O)Nc1ccc(S(=O)(=O)NC(C)C)cc1	Ecoli rRNA inh -22 (no result: ERAP1 inh)
Cc1ccc(-c2ccccc2[C@@H]2[C@@H](C#N)N(C(=O)Cc3cccnc3)[C@@H]2CO)cc1	none (no result: SIRT5 block, ERAP1 inh, AF4-AF9 inh, E-sel inducer, S100A4 MyoIIA)
COC(=O)CN1C(=O)NC2(CCCc3ccccc32)C1=O (centres undefined)	none
COc1ccc(OC)c(NC(=O)CSc2sc3c(O)cc(=O)[nH]c3c2C#N)c1	none
CN1c2ccc(-c3cccc(C#N)c3)cc2[C@H]2[C@H](CCN2S(=O)(=O)c2ccccc2F)[C@@H]1CO	none
C[C@@H]1CN([C@H](C)CO)C(=O)c2cc(NS(=O)(=O)c3ccc(Cl)cc3)ccc2O[C@@H](C)CCCCO[C@@H]1CN(C)Cc1ccc(C(F)(F)F)cc1	SIRT5 block 16.8
CCCNC(=O)N(C)C[C@H]1Oc2ncc(C#CC3(O)CCCC3)cc2C(=O)N([C@@H](C)CO)C[C@@H]1C	none (no result: ERAP1 inh)
CC(C)(C)OC(=O)N(CCc1ccccc1)Cc1ccc(OCc2cccc(NC(=O)C3CC3)c2)cc1	SIRT5 block 18
COc1ccc(S(=O)(=O)N(C)C[C@H]2OCCCC[C@H](C)Oc3ccc(NS(=O)(=O)c4cccs4)cc3C(=O)N([C@@H](C)CO)C[C@H]2C)cc1	none
COc1ccc2c3c(n(C)c2c1)[C@@H](CO)N(Cc1ccccc1OC)CC31CCN(CC2CC2)CC1	none (no result: SIRT5 block, ERAP1 inh, AF4-AF9 inh, E-sel inducer, S100A4 MyoIIA)
Cc1onc(-c2ccccc2)c1NC(=O)Nc1ccc(OC(F)F)cc1	Ecoli rRNA inh -22
CCOC(=O)c1c(-c2ccccc2)oc2cc(CN(C)C)c(O)c(CN(C)C)c12	AF4-AF9 inh 36 (no result: E-sel inducer)
OC[C@@H]1[C@H](c2ccccc2)C2(CN(Cc3nccs3)C2)N1Cc1cccnc1	SIRT5 block 20
CCCCCC(=O)Nc1cc(S(=O)(=O)O)cc2cc(S(=O)(=O)O)cc(O)c12	SIRT5 block 35.9
C[C@@H]1CN([C@@H](C)CO)C(=O)c2cccc(NS(=O)(=O)c3ccccc3)c2O[C@H]1CN(C)C(=O)NC1CCCCC1	none
